In paper PMC6733178 (ACS Omega, 2019):
Converted amounts (≈) assume the structure as drawn.

Key:
[1] = system: A. baumannii ATCC 19606 (Type Strain, AB06); assay: MIC, broth microdilution with resazurin; assay type: cell-based, Acinetobacter baumannii
Outline: (§1)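 CLSI broth microdilution. Strains were grown overnight at 35 °C on TSA or TSA with 5% sheep blood. Colonies were suspended in 0.9% saline to 0.5 McFarland, then diluted 1:100 in Mueller Hinton broth (about 1 × 10^6 CFU/mL). Test compound (2 mg/mL DMSO stock) was serially diluted 1:2 from 50 µg/mL final. Resazurin was added at 8 µg/mL final, and plates were incubated 35 °C for 20–24 h and read visually. MIC is the lowest concentration without the resazurin colour change. Each plate carried untreated, DMSO and antibiotic controls.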

[2] = system: A. baumannii ATCC 747 (Ab47); assay: MIC, broth microdilution with resazurin; assay type: cell-based, Acinetobacter baumannii
Outline: as §1

[3] = system: A. baumannii ATCC BAA-1605 (Ab05); assay: MIC, broth microdilution with resazurin; assay type: cell-based, Acinetobacter baumannii; details: NA = No Activity
Outline: as §1

[4] = system: S. aureus ATCC 25923 (Sa); assay: MIC, broth microdilution with resazurin; assay type: cell-based, Staphylococcus aureus; details: for MIC: Staphylococcus aureus, ATCC25923, read-out: MIC Values Sa
Outline: as §1

[5] = system: S. aureus BAA-2312 (Sa12); assay: MIC, broth microdilution with resazurin; assay type: cell-based, Staphylococcus aureus; details: for MIC: Staphylococcus aureus, BAA2312, read-out: MIC Values Sa12
Outline: as §1

[6] = system: S. aureus ATCC 33591 (Sa91); assay: MIC, broth microdilution with resazurin; assay type: cell-based, Staphylococcus aureus; details: for MIC: Staphylococcus aureus, ATCC33591, read-out: MIC Values Sa91
Outline: as §1

[7] = system: S. aureus ATCC 700699 (Sa99); assay: MIC, broth microdilution with resazurin; assay type: cell-based, Staphylococcus aureus; details: for MIC: Staphylococcus aureus, ATCC700699, read-out: MIC Values Sa99
Outline: as §1

[8] = system: S. aureus ATCC 33592 (Sa92); assay: MIC, broth microdilution with resazurin; assay type: cell-based, Staphylococcus aureus; details: for MIC: Staphylococcus aureus, ATCC33592, read-out: MIC Values Sa92
Outline: as §1

[9] = system: S. epidermidis 700296 (Se); assay: MIC, broth microdilution with resazurin; assay type: cell-based; details: for MIC: Staphylococcus epidermidis, read-out: MIC Values Se
[10] = system: human embryonic kidney (HEK293) cell line; assay: In vitro cytotoxicity, resazurin viability; assay type: cell-based; details: HEK293, 24 h incubation
Outline: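 HEK293 cells were counted and seeded at 4000 per well. Test compound was serially diluted from 50 µg/mL, added in triplicate, and incubated 24 h. Resazurin (5%) was then added, and plates were incubated 4 and 6 h before reading. Viability was read as fluorescence at 544 nm excitation and 590 nm emission.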

A. baumannii ATCC 19606 = assay: SYTO-9/propidium iodide; assay type: cell-based, Acinetobacter baumannii; details: compared with positive control Colistin 6.25 μg/mL
[11] = system: tested Gram-positive strains (S. aureus incl. MRSA, S. epidermidis, B. subtilis); assay: MIC summarised in the text over the tested Gram-positive strains; assay type: cell-based
[12] = system: three strains of A. baumannii; assay: MIC summarised in the text over the three A. baumannii strains; assay type: cell-based, Acinetobacter baumannii
Outline: as §1

[13] = system: B. subtilis ATCC 6623 (Bs); assay: MIC, broth microdilution with resazurin; assay type: cell-based; details: NA = No Activity
[14] = antibiotic-resistant strain, NA = No Activity

Molecule	MIC [4]	MIC [5]	MIC [6]	MIC [7]	MIC [8]	MIC [9]	IC50 [10]	also measured
Colistin [reference compound]								MIC Ab06 ([1]; NA = No Activity): 3.125 µg/mL; MIC Ab47 ([2]; NA = No Activity): 1.56 µg/mL; MIC Ab05 [3]: 3.125 µg/mL
O=C(O)c1ccc(-n2cc(/C=N/Nc3ccc(Cl)cc3Cl)c(-c3cccc(F)c3)n2)cc1 [Compound 12, 4-[4-[(E)-[(2,4-Dichlorophenyl)hydrazono]methyl]-3-(3-fluorophenyl)pyrazol-1-yl]benzoic Acid]	3.12 µg/mL (≈ 6.66 µM)	3.12 µg/mL (≈ 6.66 µM)	3.12 µg/mL (≈ 6.66 µM)	0.78 µg/mL (≈ 1.66 µM)	0.39 µg/mL (≈ 0.831 µM)	3.12 µg/mL (≈ 6.66 µM)	High IC50 values	
CN(/N=C/c1cn(-c2ccc(C(=O)O)cc2)nc1-c1ccc(F)cc1)c1ccccc1 [Compound 22, 4-[3-(4-Fluorophenyl)-4-[(E)-[methyl(phenyl)hydrazono]methyl]pyrazol-1-yl]benzoic Acid]	12.5 µg/mL (≈ 30.2 µM)		12.5 µg/mL (≈ 30.2 µM)	12.5 µg/mL (≈ 30.2 µM)	6.25 µg/mL (≈ 15.1 µM)	12.5 µg/mL (≈ 30.2 µM)		membrane disruption ability (ratio of PI to SYTO-9 signals) (A. baumannii ATCC 19606): better membrane disruption ability than the positive control; activity against the tested strains (in words) [11]: moderate activity
CN1CCN(/N=C/c2cn(-c3ccc(C(=O)O)cc3)nc2-c2cccc(F)c2)CC1 [Compound 21, 4-[3-(3-Fluorophenyl)-4-[(E)-(4-methylpiperazin-1-yl)iminomethyl]pyrazol-1-yl]benzoic Acid]								membrane disruption ability (ratio of PI to SYTO-9 signals) (A. baumannii ATCC 19606): better membrane disruption ability than the positive control; activity against the tested strains (in words) [11]: completely ceased the activity
O=C(O)c1ccc(-n2cc(/C=N/Nc3cccc(Br)c3)c(-c3cccc(F)c3)n2)cc1 [Compound 9, 4-[4-[(E)-[(3-Bromophenyl)hydrazono]methyl]-3-(3-fluorophenyl)pyrazol-1-yl]benzoic Acid]	12.5 µg/mL (≈ 26.1 µM)	12.5 µg/mL (≈ 26.1 µM)	12.5 µg/mL (≈ 26.1 µM)	3.12 µg/mL (≈ 6.52 µM)	6.25 µg/mL (≈ 13 µM)	12.5 µg/mL (≈ 26.1 µM)		MIC ([1]; Acinetobacter baumannii, ATCC19606, read-out: MIC Ab06): 6.25 µg/mL (≈ 13 µM); MIC ([2]; Acinetobacter baumannii, ATCC747, read-out: MIC Ab47): 12.5 µg/mL (≈ 26.1 µM); activity against A. baumannii strains (in words) [12]: moderate activity
O=C(O)c1ccc(-n2cc(/C=N/N(c3ccccc3)c3ccccc3)c(-c3cccc(F)c3)n2)cc1 [Compound 5, 4-[4-[(E)-(Diphenylhydrazono)methyl]-3-(3-fluorophenyl)pyrazol-1-yl]benzoic Acid]	3.12 µg/mL (≈ 6.56 µM)	3.12 µg/mL (≈ 6.56 µM)	3.12 µg/mL (≈ 6.56 µM)	1.56 µg/mL (≈ 3.27 µM)	0.78 µg/mL (≈ 1.64 µM)	3.12 µg/mL (≈ 6.56 µM)	High IC50 values	
O=C(O)c1ccc(-n2cc(/C=N/N(c3ccccc3)c3ccccc3)c(-c3ccc(F)cc3)n2)cc1 [Compound 23, 4-[4-[(E)-(Diphenylhydrazono)methyl]-3-(4-fluorophenyl)pyrazol-1-yl]benzoic Acid]	1.56 µg/mL (≈ 3.27 µM)	3.12 µg/mL (≈ 6.56 µM)		1.56 µg/mL (≈ 3.27 µM)	0.78 µg/mL (≈ 1.64 µM)		High IC50 values	MIC Values Se ([9]; NA = No Activity): no activity; MIC Values Bs ([13]; Table 2): 1.56 µg/mL (≈ 3.27 µM)
4-[4-[(2,2-Dibenzylhydrazino)methyl]-3-(3-fluorophenyl)pyrazol-1-yl]benzoic Acid [Compound 7]								MIC Values Sa ([4]; antibiotic susceptible strain, NA = No Activity): 12.5 µg/mL; MIC Values Sa12 [5, 14]: 6.25 µg/mL; MIC Values Sa91 [6, 14]: 6.25 µg/mL; MIC Values Sa99 [7, 14]: 3.125 µg/mL; MIC Values Sa92 [8, 14]: 3.125 µg/mL; MIC Values Bs [13]: 1.56 µg/mL
